# Bioassay records deposited in PubChem by several laboratories.
# procasp3 activ – activators of human procaspase-3 D3A mutant, primary screen, biochemical, absorbance, PC-3 D3A mutant, single concentration. Caspase-3 (Homo sapiens), P42574. recombinant procaspase-3 D3A, Ac-DEVD-pNA absorbance 405 nm. activation, % at 8.5 µM. 330,000 compounds, 0.11% hits. AID 463141, 2010;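 active = activation above the mean of all tested compounds plus 3 SD, cut at about 21% in these data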;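 also: 0% = DMSO alone and 100% = DMSO wells spiked with extra 5 µM PC-3 D3A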
#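 Evaluation: percent activation relative to control range; Material: Procaspase-3 D3A mutant, all three cleavage aspartates alanine; Compound: single dose, 8.5 µM nominal compound, 0.8% DMSO; Replication: one well per compound; Signal: absorbance at 405 nm, 0 and 120 min; Schedule: 1 h preincubation plus 2 h reaction at 25 °C.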
# VLA-4 inh – inhibition in human VLA-4 binding assay, primary screen, VLA-4 allosteric modulator project, MLPCN library, flow cytometry, VLA-4 expressing cells; Integrin alpha-4 (Homo sapiens), P13612; ligand binding flow cytometry; inhibition, % (about 7 µM as worked out from the volumes in the protocol); 330,000 compounds, 0.2% hits; in the data active = inhibition above about 50%
# procasp7 counter – procaspase-7 activators, primary screen, counter-screen for procaspase-3 activator project, biochemical, absorbance, HTS, human | 330,000 compounds, 0.093% hits | activation, % at 8.5 µM | recombinant procaspase-7, Ac-DEVD-pNA absorbance 405 nm; D23A/D198A/D206A triple mutant, cannot self-cleave; scale: DMSO 0, 5 µM enzyme 100;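 active = percent activation above the screen-wide mean plus 3 SD, cut at about 25% in these data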
#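 Assay system: Uncleavable procaspase-7 mutant enzyme | Input: 2 µM procaspase-7 mutant as dispensed | Timing: 1 h compound preincubation, 2 h substrate cleavage, 25 °C | Repeats: One well per compound | Control set: DMSO wells as 0%, DMSO with 5 µM added PC-7 as 100% | Technique: Epi-absorbance of released pNA at 405 nm, two timepoints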
# Lipid droplet – inhibitors of hepatocyte lipid droplet formation, primary screen, imaging, high-throughput imaging, BODIPY stain. AML12 mouse hepatocytes, oleate lipid droplets. inhibition, % at 6.5 µM. 240,000 compounds, 0.4% hits. AID 1656, 2009;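 active = lipid droplet intensity inhibited by at least 50%, with more than 500 cells counted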
#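 Assay system: AML12 hepatocytes (mouse) / Also added: 100 µM oleic acid challenge / Times: overnight treatment with compound plus oleate / Detection: high-content imaging of BODIPY-stained droplets and DAPI nuclei / Evaluation: % inhibition of lipid droplet signal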
# GASC-1 inh – inhibitors of GASC-1 histone demethylase, primary screen, biochemical, fluorescence, DELFIA europium. Lysine-specific demethylase 4C (Homo sapiens), Q9H3R0. GST-JMJD2C(1-420) H3K9me3 demethylation. inhibition, % at 2.35 µM. 330,000 compounds, 0.069% hits. AID 2099, 2009;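 active = more than half of a compound's replicate wells show inhibition beyond 50%, single wells judged on their own value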;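 also: signal counts dimethyl H3K9 product captured on neutravidin plate; 0% = median of DMSO wells and 100% = 0.3 times that DMSO median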
# Target sequence (Q9H3R0 1-420 limits assumed): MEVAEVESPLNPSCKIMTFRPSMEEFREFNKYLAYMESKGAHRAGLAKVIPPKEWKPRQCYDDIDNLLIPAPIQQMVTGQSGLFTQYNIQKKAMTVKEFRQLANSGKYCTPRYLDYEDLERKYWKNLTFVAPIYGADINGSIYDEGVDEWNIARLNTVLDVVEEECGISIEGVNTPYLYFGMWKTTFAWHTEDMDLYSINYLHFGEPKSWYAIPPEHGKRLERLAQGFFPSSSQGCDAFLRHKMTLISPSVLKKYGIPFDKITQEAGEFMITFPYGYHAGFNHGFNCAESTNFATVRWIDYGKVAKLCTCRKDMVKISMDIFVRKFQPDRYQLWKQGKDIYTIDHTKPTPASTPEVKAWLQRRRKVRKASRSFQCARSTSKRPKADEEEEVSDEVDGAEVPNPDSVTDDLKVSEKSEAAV
# GRK2 aptamer HTS – compounds blocking aptamer binding on GRK2 – biochemical, human GRK2, bead flow cytometry, HTS, primary screen; Beta-adrenergic receptor kinase 1 (Homo sapiens), P25098; FAM-aptamer displacement from GRK2; inhibition of aptamer binding, % at 10 µM; 330,000 compounds, 0.59% hits; AID 488847, 2010;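 active = inhibition of aptamer binding above 40%, roughly 3 SD of noise, on plates passing a quality check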;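 also: median bead fluorescence of bound FAM aptamer so fluorescent compounds give negative values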
# procasp7 triplic – procaspase-7 activators, counter-screen for procaspase-3 activator project, biochemical, absorbance, triplicate, human; shares compounds with procasp3 activ; recombinant procaspase-7, Ac-DEVD-pNA absorbance; asp23/198/206-to-Ala mutant, cannot self-cleave; 210 tested, under 10 active; activation, % at 8.5 µM; AID 488941, 2010;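 active = mean activation above a set limit taken from an earlier procaspase-7 screen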;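 also: 0% = DMSO wells and 100% = DMSO plus 5 µM procaspase-7 enzyme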
# procasp3 conf – activators of human procaspase-3 D3A mutant, confirmation, biochemical, absorbance, PC-3 D3A mutant, triplicate; AID 488954, 2010; activation, % at 8.5 µM; recombinant PC-3 D3A, Ac-DEVD-pNA absorbance 405 nm; 100% is higher-enzyme control; 210 compounds, 10% hits; shares compounds with procasp3 activ;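 active = mean activation above a set limit carried over from the earlier primary screen, cut at about 22% in these data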
# Active calls of the source: *; ? = inconclusive; . = no result shown. An excerpt weighted towards active compounds, which were near 1.3% of everything screened.
SMILES,procasp3 activ,VLA-4 inh,procasp7 counter,Lipid droplet,GASC-1 inh,GRK2 aptamer HTS,procasp7 triplic,procasp3 conf
O=[N+]([O-])c1cccc(-c2ccc(CN3CCN(c4ccccc4)CC3)o2)c1,23*,8,-4,-19,-2,1,-4,2
Cc1ccc(C2Nc3ccc4ccccc4c3C3=C2C(=O)CC(C)(C)C3)o1 (stereo unspecified),46*,5,15,-7,0,0,18,8
CN(CC(=O)Nc1ccc(F)cc1)C(=O)Cn1cnc2ccc(Cl)cc2c1=O,2,8,2,.,-3,0,.,.
Cc1cc(N/N=C/c2ccc(N(C)C)cc2)c2ccccc2n1,28*,2,24,5,-19,0,-4,-6
CCN1CCN(c2c(Cl)cccc2NC(=O)c2ccc3nsnc3c2)CC1,1,0,8,13,1,0,.,.
O=C(N/N=C\c1c(O)ccc2ccccc12)c1ccc(O)cc1,21*,15,3,-14,-2,5,-14,-15
Cc1oncc1C(=O)Nc1cccc(C#N)c1,-6,-6,-3,-6,-3,2,.,.
O=C(CSc1nnnn1-c1ccccc1)Nc1ccc(Cl)cc1,27*,6,13,0,3,3,1,4
Cn1c(SCc2ccccc2F)nc2ccccc2c1=O,22*,-2,6,.,7,0,1,3
C=CCN(c1ccccc1)S(=O)(=O)c1cccc(C(=O)Oc2ccc3c(C)cc(=O)oc3c2)c1,21*,-2,21,16,-5,0,-7,-7
CCC(=O)Nc1c(S(=O)(=O)c2ccc(C)cc2)c2nc3ccccc3nc2n1C(C)c1ccccc1 (stereo unspecified),26*,21,6,43,-1,1,-22,-14
COCCn1c(=NC(=O)c2cc(-c3cccs3)nc3ccccc23)sc2cc(S(N)(=O)=O)ccc21,44*,0,9,4,9,4,0,-3
CC(=O)c1c(C)[nH]c(C(=O)OCC(=O)N2c3ccccc3NC(=O)C2(C)C)c1C,30*,13,24,19,10,0,1,5
CCCCNC(=O)c1cc2c(=O)n3cccc(C)c3nc2s1,3,0,8,14,-7,1,.,.
Cc1nc(NCCOc2ccccc2)sc1C(=O)Nc1ccccc1,4,2,5,-21,-4,2,.,.
COc1ccc(C2CC(c3ccc(Cl)cc3)=NN2c2ccc(S(N)(=O)=O)cc2)cc1 (stereo unspecified),33*,.,8,.,.,0,-23,-12
O=C(Nc1cc(S(=O)(=O)N2CCOCC2)ccc1N1CCOCC1)c1ccccc1F,23*,-2,-2,.,0,0,2,3
COc1cccc(NS(=O)(=O)c2csc(C(N)=O)c2)c1,14,6,1,3,-11,4,.,.
COc1ccc(-c2ccc(C#N)c(SCC(=O)OCc3ccccc3)n2)cc1OC,34*,-5,10,.,3,2,4,6
COc1ccc(CNC(=O)CN(Cc2ccc(F)cc2)C(=O)CCC(=O)Nc2nccs2)cc1,0,-3,3,-5,-8,1,.,.
Cc1ccc(-c2cn(S(=O)(=O)c3cccc4nsnc34)nc2N)cc1,23*,18,-2,0,0,0,2,1
COc1ccc(-c2cc3ccc(O)cc3oc2=O)cc1,22*,-15,18,4,13,1,-20,-15
CN1/C(=C/C(=O)c2ccc(Cl)cc2)Sc2cc3c(cc21)OCO3,40*,-12,11,28,1,0,-13,2
Cc1nccn1Cc1ccccc1,-12,-9,2,-2,-5,0,.,.
CCCC(=O)N(Cc1cc(=O)[nH]c2ccccc12)c1ccccc1,74*,-15,7,-20,-1,1,3,5
SMILES,procasp3 activ,VLA-4 inh,procasp7 counter,Lipid droplet,GASC-1 inh,GRK2 aptamer HTS,procasp7 triplic,procasp3 conf
Cc1ccc(C)c(OCCC(=O)NCCc2ccc(Cl)cc2)c1,-6,19,7,-3,-13,2,.,.
CCc1nnc(NC(=O)CSc2nnc3c(C)cc4c(C)ccc(C)c4n23)s1,22*,7,0,-24,2,3,3,4
Cc1cccc(Nc2nc(-c3ccncc3)cs2)c1,5,15,-4,?,4,0,.,.
Cc1cc(C)nc(N2CCC(C(=O)NC3CCCc4ccccc43)CC2)n1 (stereo unspecified),3,5,0,.,1,5,.,.
C=CCNC(=O)c1ccc2nc(-c3ccccc3)c(-c3ccccc3)nc2c1,-2,2,-16,.,3,1,.,.
CCC(=O)NCCc1nc2cc(NC(=O)c3cccc([N+](=O)[O-])c3)ccc2n1C,.,2,.,9,13,1,.,.
Nc1ncnc2c1ncn2[C@@H]1O[C@H](CNC(=O)[C@@H]2CCCN2S(=O)(=O)c2ccc(F)cc2)[C@@H](O)[C@H]1O,0,.,8,.,.,2,.,.
COC(=O)C1N[C@@H]([C@@H](NC(=O)COc2ccccc2)C(=O)NCc2ccsc2)SC1(C)C (stereo partly specified),8,.,-7,.,2,.,.,.
COc1ccc(CNC(=O)CSc2nnc(C3CC3)n2C2CC2)cc1,4,1,3,.,5,0,.,.
